MrgX1 agonist: agonists of human MrgX1 receptor; B-score at 10 µM; actives 0.44% (n = 310,000); MrgX1-HEK293 cells, Fluo-4 calcium fluorescence, agonist mode; stronger effect = higher value;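 active means calcium response B-score plate-corrected fluorescence ratio at least 3 library SD, with starting fluorescence B-score inside 5 SD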
Target sequence (Q96LB2 whole entry, looked up): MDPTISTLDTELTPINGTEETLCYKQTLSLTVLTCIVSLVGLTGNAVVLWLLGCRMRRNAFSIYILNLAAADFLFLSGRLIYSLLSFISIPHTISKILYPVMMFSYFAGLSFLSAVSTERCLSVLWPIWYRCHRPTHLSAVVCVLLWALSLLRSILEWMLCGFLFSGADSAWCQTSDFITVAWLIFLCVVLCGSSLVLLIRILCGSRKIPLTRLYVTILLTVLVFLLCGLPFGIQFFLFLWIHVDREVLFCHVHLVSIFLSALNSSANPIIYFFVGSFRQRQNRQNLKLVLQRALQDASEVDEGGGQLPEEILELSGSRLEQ
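Material: MrgX1-expressing HEK293 cells / Dosing: compound as first of three additions / Incubation: overnight seeding, then 1 h dark dye loading / Signal: Fluo-4 NW calcium fluorescence / Evaluation: B-scored fluorescence response ratio / Benchmarks: positive and negative control wells on each plate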
RGS4 act: potentiators or activators of RGS4 | actives 0.92% (n = 310,000) | B-score at 10 µM | AID 463111 | HEK293 M3R/inducible RGS4, carbachol calcium flux Fluo4; stronger effect = lower value;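 active means B-score of the integrated calcium signal more than 4 SD below the library mean, with starting fluorescence not abnormally high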;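 further: negative B-score means reduced calcium response which marks RGS4 activation or potentiation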
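Assay system: HEK293 FlpIn-TREx cells, stable M3R, doxycycline-inducible RGS4 / Probe or stimulus: carbachol, ECmax concentration / Times: overnight RGS4 induction, 30 min dye load 37 °C, 20 min compound RT / Signal: kinetic calcium fluorescence imaging with Fluo4-AM dye, 2 µM / Measure: Agonist-evoked peak-minus-minimum fluorescence over baseline, integrated ratio, B score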
RGS4 block: inhibitors of human RGS4 | P49798 | HEK293 M3R/RGS4 inducible, Fluo-4 calcium flux; stronger effect = higher value; triggered by carbachol at its EC20 | B-score at 10 µM | actives 0.45% (n = 310,000) | AID 463165;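 active means B-score, a plate-corrected calcium signal, over three deviations above library mean, with baseline fluorescence within five deviations of library mean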;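 further: RGS4 expression induced by doxycycline in cells with stable M3 receptor; B-score is computed from the integrated fluorescence ratio over baseline after carbachol; higher B-score means a larger calcium signal and so more RGS4 inhibition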
Target sequence (P49798 whole entry, looked up): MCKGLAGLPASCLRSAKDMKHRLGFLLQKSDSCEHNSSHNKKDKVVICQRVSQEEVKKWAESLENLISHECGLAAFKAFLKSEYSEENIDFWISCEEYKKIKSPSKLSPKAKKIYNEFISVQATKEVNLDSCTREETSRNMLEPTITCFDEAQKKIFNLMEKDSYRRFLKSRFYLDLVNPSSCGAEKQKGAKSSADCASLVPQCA
MrgX1 antag: blocks BAM8-22 activation of human MrgX1 receptor. Q96LB2. MRGX1-HEK293 calcium flux, Fluo-4, BAM8-22 antagonism; stronger effect = lower value. B-score at 10 µM. actives 1.3% (n = 310,000). AID 588676;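 active means calcium-response B-score plate-corrected more than 3 library SD below zero, starting fluorescence within 5 deviations, no agonist response on first addition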;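 further: peak minus trough fluorescence over baseline after final BAM8-22 challenge near maximal dose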
MrgX1 PAM: allosterically activates human MrgX1 receptor signaling. B-score at 10 µM. AID 588675. actives 0.63% (n = 310,000). Q96LB2. MrgX1-HEK293, Fluo-4 calcium flux, FDSS; stronger effect = higher value;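 active means plate-corrected calcium response at least 3 library SD above typical, normal starting fluorescence, not activating the receptor alone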;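 further: compound read alongside a low EC10 to EC30 dose of BAM8-22 agonist; peak minus trough fluorescence over baseline measured at the second addition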
MrgX1 PAM conf: confirmation of human MrgX1 receptor positive allosteric modulators | activation (ratio percentage), % at 10 µM | shares compounds with MrgX1 PAM | actives 13% (n = 1,200) | MrgX1-HEK293, Fluo-4 calcium fluorescence, FDSS;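 active means ratio at least 3 SD above the weak peptide control, stable starting fluorescence, no direct agonism earlier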;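 further: compound followed by low BAM8-22 agonist challenge near EC20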
MrgX1 ant reconf: human MrgX1 receptor antagonism, re-confirmation screen; shares compounds with MrgX1 antag; MrgX1-HEK293, BAM8-22 calcium flux, Fluo-4; stronger effect = lower value; remaining BAM8-22 calcium response % of control (stronger effect = lower value), % at 10 µM; actives 19% (n = 2,300);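 active means remaining agonist calcium response no higher than 100% minus 3 SD of agonist-only control wells, with starting fluorescence near control levels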;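 further: agonist BAM8-22 given at a near maximal EC90 to ECmax level; peak minus minimum fluorescence divided by baseline after agonist addition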
HEK293 Ca flux: counter-screen for MrgX1 antagonists: effect in parental HEK293 cells; Fluo-4 calcium fluorescence, FDSS; fluorescence ratio F(max-min)/F0 at 10 µM; actives 2% (n = 4,000); AID 624111; shares compounds with MrgX1 antag;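 active means duplicate-averaged calcium fluorescence ratio at least three times the standard deviation of buffer wells, a nonspecific response in parental cells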
HEK293 Ca counter: activity in parental HEK293 cells without MrgX1; AID 624114; parental HEK293 calcium flux, Fluo-4 fluorescence ratio; stronger effect = higher value; fluorescence ratio F(max-min)/F0 at 10 µM; shares compounds with MrgX1 antag; actives 0.4% (n = 4,000);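 active means calcium fluorescence ratio, averaged over duplicates, at least 3 SD of the buffer-well ratio, meaning a nonspecific response in receptor-free cells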;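 further: untransfected parental HEK293 lacking MrgX1 used as counterscreen for MrgX1 allosteric activators; fluorescence change taken during the second addition on a kinetic imager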
HEK293 Ca cntr2: activity in parental HEK293 cells lacking MrgX1 receptor | shares compounds with MrgX1 antag | Fluo-4 calcium fluorescence (FDSS); stronger effect = higher value | fluorescence ratio F(max-min)/F0 at 10 µM | actives 8.7% (n = 4,000) | AID 624115;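 active means calcium fluorescence ratio at least three times the spread of buffer wells, meaning a non-specific response in parental cells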
Hits are given with their value; n = inactive; x = not tested or not shown. Shown are actives, neighbours in structure and some others; about 3.5% of the full set was active somewhere.

SMILES | MrgX1 agonist | RGS4 act | RGS4 block | MrgX1 antag | MrgX1 PAM | MrgX1 PAM conf | HEK293 Ca flux | HEK293 Ca counter | HEK293 Ca cntr2 | others
CC(=O)NC(Cc1ccc(F)cc1)C(=O)NC1CCN(C(=O)Nc2cccc(C)c2)CC1 (centres undefined) | n | n | n | n | n | x | x | x | x
O=C(Nc1cc(F)c(Br)cc1F)c1ccc(Cl)cc1 | n | n | n | n | 21 | 10% | n | n | n
CCC(=O)Nc1cccc(C2=NOC3(C2)C[C@H](C(N)=O)N(C(=O)CC#N)C3)c1 (some centres undefined) | n | n | n | n | n | x | x | x | x
N=C1S/C(=C\c2ccc(-c3cccc(Cl)c3)o2)C(=O)N1c1nccs1 | n | n | n | n | n | x | x | x | x
Cc1noc(NS(=O)(=O)c2ccc(NC(=O)c3ccc(N4C(=O)c5ccccc5C4=O)cc3)cc2)c1C | n | n | n | n | n | x | x | x | x
CCOc1cc2c(cc1OCC)C(c1ccc(C(=O)O)cc1)NCC2 (centres undefined) | n | n | n | n | n | x | x | x | x
CNC(=O)Nc1cc(C(F)(F)F)cc(C(F)(F)F)c1 | n | n | n | n | n | x | x | x | x
CCOC(=O)c1c(-c2ccccc2)nc2ccc(C)cn12 | n | n | n | n | 9.5 | n | n | n | n
CC(C)(C)NC(=O)C(c1ccc(O)cc1)N(C(=O)CCC(=O)Nc1ccccn1)c1ccc(F)cc1 (centres undefined) | n | n | n | n | n | x | x | x | x
COC(C)c1oc2c(C)c3oc(=O)cc(C)c3cc2c1C (centres undefined) | n | n | n | n | n | x | x | x | x
CCOc1ccc(N2C(=O)/C(=C/c3cc(OC)c(OC)c(OC)c3)N(CC(=O)OC)C2=S)cc1 | n | n | n | n | n | x | x | x | x
COc1ccc(C(=O)CCN2CCN(c3ccccc3F)CC2)cc1 | n | n | n | n | 20 | n | n | n | n
O=C(Nc1cccc(Cl)c1)c1ccc2ncsc2c1 | n | n | n | n | 7.7 | n | n | n | n
COc1ccc(C(=O)NNC(=O)CSc2nnc(-c3cccnc3)o2)cc1 | n | n | n | n | n | x | x | x | x
COCc1ccc(CN2CCC(C(=O)Nc3cccc(-c4cscn4)c3)CC2)o1 | n | n | n | n | n | x | x | x | x
COc1cccc(N/C(N)=N/c2nc(C(F)(F)F)cc(C(F)(F)F)n2)c1 | n | n | n | n | 10 | n | n | n | n
O=C(Nc1nnc(C2=COCCO2)o1)c1cccc([N+](=O)[O-])c1 | n | n | n | n | n | x | x | x | x
CCOc1ccc(-c2[nH]ncc2-c2ccc(OC)c(OC)c2)c(O)c1 | n | x | x | n | 18 | n | n | n | n
COC(=O)c1ccc(CSc2nnc(SCc3ccc(C(=O)OC)o3)s2)o1 | n | n | n | n | n | x | x | x | x
COc1ccc(N2CCN(CNC(=O)c3ccccc3)CC2)cc1 | n | n | n | n | n | x | x | x | x
CCn1c(=O)c(=O)n(CC)c2cc(S(=O)(=O)Nc3ccc(C)cc3)ccc21 | n | n | n | n | 11 | n | n | n | n
COc1ccc(Cl)cc1S(=O)(=O)N1CCCC(C(=O)NCc2ccncc2)C1 (centres undefined) | n | n | n | n | n | x | x | x | x
CCOc1ccccc1NC(=O)CCCNC(=O)Cn1cnc2sc(C)c(C)c2c1=O | n | n | n | n | n | x | x | x | x
CCC1(C)Cc2ccccc2-c2nc(NCCO)n(-c3ccccc3)c(=O)c21 (centres undefined) | n | n | n | n | 7.73 | n | n | n | n
NC(=O)SCC(=O)Nc1ccc(Cl)c(Cl)c1 | n | x | x | n | n | x | x | x | x
SMILES | MrgX1 agonist | RGS4 act | RGS4 block | MrgX1 antag | MrgX1 PAM | MrgX1 PAM conf | HEK293 Ca flux | HEK293 Ca counter | HEK293 Ca cntr2 | others
O=C1CCCN1CCCNS(=O)(=O)c1ccc(Br)cc1 | n | n | n | n | n | x | x | x | x
CS(=O)(=O)N1CCCC(C(=O)N2CCN(c3cccc(Cl)c3)CC2)C1 (centres undefined) | n | n | n | n | n | x | x | x | x
CCOC(=O)N1CCN(C(=S)Nc2cc(S(=O)(=O)N3CCOCC3)ccc2Cl)CC1 | n | n | n | n | 9.2 | n | n | n | n
Cn1c2ccccc2c2cc(/C=N/NC(=O)c3ccc(O)cc3O)ccc21 | n | n | n | n | n | x | x | x | x
COc1ccc(CCNC(=O)C(=O)NCC2OCCCN2S(=O)(=O)c2cc(C)ccc2C)cc1 (centres undefined) | n | n | n | n | n | x | x | x | x
CCOC(=O)NN1C(=O)c2ccccc2NC1c1ccc(OC)cc1OC (centres undefined) | n | n | n | n | n | x | x | x | x
COc1ccccc1-c1nc2ccccc2nc1-c1ccccc1 | n | n | n | n | 8.97 | n | n | 51.3 | n
O=C(NCc1ccc(F)cc1)C1CCCN(S(=O)(=O)c2ccc(-n3cnnn3)cc2)C1 (centres undefined) | n | n | n | n | 7.99 | n | n | n | n
O=C(c1cccc(-n2cccc2)c1)N1CCN(S(=O)(=O)c2ccccc2)CC1 | n | n | n | n | n | x | x | x | x
O=C(Nc1nnc(SCC(=O)N2CCCCC2)s1)c1ccc(F)cc1F | n | n | n | n | 6.8 | n | n | n | n
ON=C1c2cc(OCCN3CCCCC3)ccc2-c2ccc(OCCN3CCCCC3)cc21 | n | n | n | n | n | x | x | x | x
C=CCSc1n[nH]c2nc3c(c(=O)n12)C1(CCCC1)Cc1ccccc1-3 | n | x | x | n | n | x | x | x | x
COc1cccc(C(=O)COc2cccc(NC(=O)c3ccco3)c2)c1 | n | n | n | n | 6.6 | n | n | n | n
CSCC[C@H](NC(=O)N1CCn2c1nc1ccccc12)C(=O)N1CCCCC1 | n | n | n | n | 10 | n | n | n | n
O=C(O)c1ccccc1NSc1ccccc1[N+](=O)[O-] | n | n | n | n | n | x | x | x | x
CC(C)(C)c1ccc(O)c(/C=N\O)c1 | n | n | n | n | 38 | n | n | n | n
NC(=O)COc1c(-c2ccc(Br)o2)oc2ccccc2c1=O | n | n | n | n | n | x | x | x | x
COc1cccc(CN2CCCC(C(=O)c3ccc4c(c3)OCO4)C2)c1O (centres undefined) | n | n | n | n | n | x | x | x | x
CCc1nc2oc3ccccc3c(=O)c2cc1C(=O)OC | n | n | n | n | n | x | x | x | x
Cc1ccc(Nc2ncnc3sccc23)c(C)c1 | n | n | n | n | 8 | n | n | n | n
CCOC(=O)c1ccc(NC(=O)C2CC3CCC2C3)cc1 (centres undefined) | n | n | n | n | 7.53 | n | n | n | n
